B1: tRNA (parent)
chain: GUUCCGUUGGCGUAAUGGUAACGCGUCUCCCUCCUAAGGAGAAGACUGCGGGUUCGAGUCCCGUACGGAACG

This sample holds only a part of the variants without activity.

The data set covers variants of B1. Nature of the data set: yeast fitness relative to wild type (ratio to wild type); higher = fitter; tRNA-Arg(CCU), competitive growth, 37 C, YPD. In a few lines: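 The tRNA-Arg(CCU) gene variants were made by chemical synthesis with a 3% per-site mutation rate at 69 sites and inserted at the native genomic locus of Saccharomyces cerevisiae. After pooling, the strains were competed in YPD at 37°C for 24 hours in six parallel replicates. Gene amplicons from the start population and each end population were read by 100-nucleotide paired-end sequencing, and Darwinian fitness relative to wild type was taken from genotype frequency changes. Genotypes needed ≥ 100 starting reads, and estimates < 0.5 were set to 0.5.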
In the case of C4A A14G C22G C29U, the yeast fitness was 0.569.
On to C4A A37U G51A, for which the yeast fitness was ≤ 0.5.
With C4A A20C, the yeast fitness turned out to be 0.64.
Under U3G G12A C27A C29G U53A C60A A69C stands ≤ 0.5.
In the case of U3G U13C A14U C29A C55U, the yeast fitness was 0.611.
The figure for C4A A15G U32C U35C G67C A69U is ≤ 0.5.
The figure for C4A A14C is 0.591; for C4A A20G G44C A45G C55U it is ≤ 0.5; for C4A C5G G51A C60U G67A it is ≤ 0.5.
For the variant C4A A43C G58A, the yeast fitness worked out at 0.588.
Consider U3G G12C A42U G67C, for which the yeast fitness is ≤ 0.5.
The figure for U3G C11A C34G A45C is ≤ 0.5.
U3G C5U U32C G41C: the yeast fitness is ≤ 0.5.
As for U3G U13A U16A C62U U64A, the yeast fitness is ≤ 0.5.
Under U3G C31U C49U A70C stands ≤ 0.5.
Under C4A A14G C30G A45G G52A G63A stands ≤ 0.5.
Under C4A A14G A15G G56C stands ≤ 0.5; under U3G G25A A45U C62A, ≤ 0.5; under U3G U13G A14C G39C G41A C60G C61U C62G A65U, 0.543.
For U3G G12C A70C, the yeast fitness stood at 0.545.
With C4A A21C, the yeast fitness turned out to be 0.775.
Consider C4A A21G, for which the yeast fitness amounted to 0.974.
The figure for C4A C5G A15G G23C C30U is ≤ 0.5.
In the case of C4A A15G G17A C61G, the yeast fitness is ≤ 0.5.
Under U3G U7C A40U stands 0.502; under U3G C31G U64A C66U G68C, ≤ 0.5.
Under C4A A45G stands 0.808.
On to C4A A45U, for which the yeast fitness came out at 0.818.
Under C4A A20C C27U U32C C46U stands ≤ 0.5.
Under C4A A15G C33U C62U stands ≤ 0.5; under U3G U7G C22U C60G, ≤ 0.5; under U3G C11A G52A C66G G68C, ≤ 0.5.
The figure for C4A A14U A20C U28G C49U is ≤ 0.5; for C4A A37C G56A G68U it is 0.699; for C4A A42G U64A it is ≤ 0.5.
U3G C31G: the yeast fitness turned out to be 0.874.
Regarding U3G C31A, the yeast fitness turned out to be 0.747.
For C4A C5A U35C G44A G48C C55G A69U, the yeast fitness is ≤ 0.5.
Under C4A A15G G56C C60A stands ≤ 0.5; under U3G G18A G25A C29A, ≤ 0.5.
The figure for C4A A20G C60A A70C is ≤ 0.5.
Under U3G C46A A57U A69U stands ≤ 0.5; under C4A A36G G51C A65U, ≤ 0.5.
Turning to U3G U8A C24A A70G, the yeast fitness is ≤ 0.5.
Under U3G U47C stands 0.901; under C4A A15U G48A, 0.559.
As to C4A A21G G68A, the yeast fitness was determined as 0.7.
Under C4A A20U A43U U53C U59A C66U stands ≤ 0.5; under U3G U35A A70G, ≤ 0.5; under C4A A43U U47G, ≤ 0.5.
Under U3G C11U A43U A57U C66A stands ≤ 0.5.
The figure for U3G C49U G58A G63A is 0.584; for C4A A14U A20C U28G A70C it is ≤ 0.5.
As for C4A A14U A20C U28G C66U, the yeast fitness stood at 0.557.
Under U3G G17C C61A stands 0.61; under C4A A20U C34A G63C G67C A69U, ≤ 0.5; under U3G C30G G56A, ≤ 0.5.
Consider C4A A36U A37C U47C A70U, for which the yeast fitness was found to be 0.55.
Under U3G C22G C29A stands ≤ 0.5; under C4A A65U C66A, ≤ 0.5; under C4A A43U C60A, ≤ 0.5.
With C4A A15G C33U, the yeast fitness was determined as 0.753.
With U3G C24G C49U G58A G63A, the yeast fitness is ≤ 0.5.
C4A C5G A37G C46G: the yeast fitness was ≤ 0.5.
The figure for C4A A36G A40G C66U is 0.624; for C4A A14G C30G A45G G52A it is 0.609; for C4A C5G it is 0.571.
Under C4A A14C G38A U59G stands ≤ 0.5; under U3G C24U C31U C61U, 0.57; under C4A A20C C27U C49G, ≤ 0.5.
Under U3G G25A stands 0.768; under U3G G50A C62U, 1.04.
Take U3G G25A C61U: the yeast fitness is 0.733.
The figure for C4A A65C G67U is ≤ 0.5; for U3G C22U C27U G56A it is ≤ 0.5; for U3G C11A U13C C33A A42U C55A it is ≤ 0.5.
Consider C4A A14C U19A A69C, for which the yeast fitness came out at 0.53.
In the case of C4A A14U A20C U28G C62A, the yeast fitness is ≤ 0.5.
Turning to U3G C33U A37C A65C, the yeast fitness is ≤ 0.5.
The figure for C4A A14U A20C U28G is 0.588; for U3G U8A G18C G50C it is ≤ 0.5.
The figure for U3G U35A is 0.533; for C4A A40U G52C C60G A69C it is 0.55.
Under U3G C29A U35G G51A stands ≤ 0.5; under U3G C46U G68C, 0.607; under C4A A14U A43C A65U, ≤ 0.5.
As for C4A A14U C34U, the yeast fitness was determined as 0.763.
The figure for C4A C5A G23A is ≤ 0.5; for C4A C5G C24G C29U it is ≤ 0.5.
With U3G C31G A43C G52A, the yeast fitness was 0.595.
With U3G U53C A57G C66U A69U, the yeast fitness is ≤ 0.5.
The figure for C4A A15C U35A C49A is 0.545; for C4A C5G U8A C30A C62A it is ≤ 0.5.
Under C4A C5G C66U stands 0.538.
Under C4A C5G C66G stands 0.597.
Take U3G C22U A57G C60A A65U: the yeast fitness was 0.63.
Regarding C4A A15C U35G, the yeast fitness was ≤ 0.5.
For the variant U3G C11A C34G A45C G52C, the yeast fitness worked out at 0.546.
With C4A A14U A20C U28G G63U A69C, the yeast fitness was ≤ 0.5.
The figure for U3G G18C G44A is ≤ 0.5; for U3G U16C G39C A45C C49G A69U it is ≤ 0.5; for U3G U8C A15U C49A it is 0.597.
The figure for U3G C46G G52C is ≤ 0.5; for C4A A14U C34U U54C it is ≤ 0.5.
For the variant C4A A15U, the yeast fitness is 0.645.
Under C4A A15C stands 0.544.
Under C4A C5G C60U C62U stands ≤ 0.5; under C4A C5G G39C, ≤ 0.5; under U3G C11U U19C A20U A43U C62G C66A A69C, ≤ 0.5.
Take C4A A14G G52C C66U: the yeast fitness was ≤ 0.5.
On to C4A A14G G23C A65G, for which the yeast fitness is ≤ 0.5.
C4A A20G C24G C31G C62U: the yeast fitness amounted to 0.598.
The figure for C4A A20U C24U U26G C27U A36C A45U C55G is 0.607; for C4A A21C C22U G50C it is 0.617.
Under C4A A15G C31U C33U stands ≤ 0.5; under U3G U64G, 0.716; under C4A C5A C34A A43G, ≤ 0.5.
Under U3G U13A stands 1.1.
For the variant C4A A14U A20C U28G C61U C62A, the yeast fitness is ≤ 0.5.
The figure for C4A C5U C22G G44C is ≤ 0.5; for C4A A21U C27A G41C A70G it is ≤ 0.5; for U3G C33A G52A it is 0.651.
Take C4A C5A C30A C31U C33A A40U C60G: the yeast fitness is ≤ 0.5.
The figure for U3G G48C G67A is 0.683; for U3G C49A G63U G67A it is ≤ 0.5.
With C4A A65U A69U, the yeast fitness worked out at 0.774.
Consider C4A A42U C55G, for which the yeast fitness is ≤ 0.5.
Under C4A A14U C29U stands 0.657; under C4A A15G G17A A21C U28A A40U, ≤ 0.5; under C4A A42C, 0.794.
The figure for C4A A42G is 0.991; for U3G U26A C29A C34A G38A A65U it is ≤ 0.5; for U3G U13C A14U C29A A69C it is 0.562.
For U3G U7A G9A U28C A40U, the yeast fitness is ≤ 0.5.
The figure for U3G C5U U26A G68A is ≤ 0.5.
The figure for U3G C31U C34U C46G is ≤ 0.5; for C4A A14U A20C U28G G63A it is 0.562; for C4A A21G A45U A69U it is 0.655.
Under C4A C5U U8C U47C U64A stands ≤ 0.5; under C4A C5A A43G, 0.529.
On to U3G C30U G48C G68C, for which the yeast fitness was found to be 0.526.
Consider U3G G6A A36U G48C G52C A57U C60G, for which the yeast fitness was 0.569.
The figure for U3G G52C C62A A65C A70U is ≤ 0.5.
Consider C4A A37G G63C, for which the yeast fitness is 0.552.
The figure for C4A C5U G48C is ≤ 0.5; for U3G C30A it is 0.868; for U3G C30G it is ≤ 0.5.
The figure for C4A A14U A20C U28G U32A is ≤ 0.5; for U3G U13C C22A G25C C33U A69C it is ≤ 0.5.
In the case of C4A A36U G50A C61U, the yeast fitness was ≤ 0.5.
On to C4A C5U G17A G52C, for which the yeast fitness came to 0.581.
The figure for U3G U59A is 0.793; for C4A A40U G52C C60G it is 0.552; for C4A A37U it is 0.795.
Under C4A A37G stands 0.754.
The figure for U3G C5U U32C G41C C49U U59G is ≤ 0.5.
Take U3G G39A A40G: the yeast fitness was ≤ 0.5.
Under U3G C31U C49U G50A stands ≤ 0.5.
Under C4A A40G stands 0.828; under C4A A42G A45C, ≤ 0.5; under U3G U8C C33U U54C C66A, ≤ 0.5.
Take C4A A57C: the yeast fitness was 0.57.
Under C4A A57G stands 0.841.
Under U3G U13C C33A A42U C55A stands 0.585; under C4A A20G C24G C31G, ≤ 0.5.
Under C4A A15G G56C stands 0.583.
With C4A A14C C27A, the yeast fitness was ≤ 0.5.

Source of the values: the RNAGym collection of RNA variant scans (doi:10.1126/science.aae0568).
